We go through 15 compounds from ChEMBL document CHEMBL2412977, “Synthetic studies of centromere-associated protein-E (CENP-E) inhibitors: 1.Exploration of fused bicyclic core scaffolds using electrostatic potential map” (Bioorg Med Chem, 2013).

Data set [1] deals with T1, Centromere-associated protein E (Homo sapiens, UniProt Q02224). Nature of the data set: Inhibition of ATPase activity of CENP-E motor domain (unknown origin) by high throughput screening assay.
Data set [2] addresses T1, Centromere-associated protein E. Put plainly: Inhibition of human ATPase activity of CENP-E motor domain assessed as ADP production after 60 mins by ADP-Glo luminescence assay.
The test system of the next data set is HeLa. Put plainly: Induction of mitotic arrest in human HeLa cells assessed as accumulation of phosphorylated histone H3 after 16 hrs by FACS analysis. It counts as functional, cell-based. In outline:
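HeLa cells scored for phosphorylated histone H3 positive cell count (%) by FACS. EC50 is the concentration giving a response halfway between baseline and maximum p-HH3 positive count.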
(In general: Flow cytometry measures light scatter and fluorescence of single cells or particles in a stream.)

A short description of data set [3]: Permeability of the compound at pH 7.4 by PAMPA. It counts as ADME. The following applies: read-out: permeability. In outline:
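Passive permeability measured in a parallel artificial membrane permeability assay (PAMPA) system at pH 7.4, reported in nm/sec.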
A general note: The PAMPA barrier holds no transporters, so it reflects passive diffusion.

T1 sequence (Q02224 whole entry, the tested form may be a part): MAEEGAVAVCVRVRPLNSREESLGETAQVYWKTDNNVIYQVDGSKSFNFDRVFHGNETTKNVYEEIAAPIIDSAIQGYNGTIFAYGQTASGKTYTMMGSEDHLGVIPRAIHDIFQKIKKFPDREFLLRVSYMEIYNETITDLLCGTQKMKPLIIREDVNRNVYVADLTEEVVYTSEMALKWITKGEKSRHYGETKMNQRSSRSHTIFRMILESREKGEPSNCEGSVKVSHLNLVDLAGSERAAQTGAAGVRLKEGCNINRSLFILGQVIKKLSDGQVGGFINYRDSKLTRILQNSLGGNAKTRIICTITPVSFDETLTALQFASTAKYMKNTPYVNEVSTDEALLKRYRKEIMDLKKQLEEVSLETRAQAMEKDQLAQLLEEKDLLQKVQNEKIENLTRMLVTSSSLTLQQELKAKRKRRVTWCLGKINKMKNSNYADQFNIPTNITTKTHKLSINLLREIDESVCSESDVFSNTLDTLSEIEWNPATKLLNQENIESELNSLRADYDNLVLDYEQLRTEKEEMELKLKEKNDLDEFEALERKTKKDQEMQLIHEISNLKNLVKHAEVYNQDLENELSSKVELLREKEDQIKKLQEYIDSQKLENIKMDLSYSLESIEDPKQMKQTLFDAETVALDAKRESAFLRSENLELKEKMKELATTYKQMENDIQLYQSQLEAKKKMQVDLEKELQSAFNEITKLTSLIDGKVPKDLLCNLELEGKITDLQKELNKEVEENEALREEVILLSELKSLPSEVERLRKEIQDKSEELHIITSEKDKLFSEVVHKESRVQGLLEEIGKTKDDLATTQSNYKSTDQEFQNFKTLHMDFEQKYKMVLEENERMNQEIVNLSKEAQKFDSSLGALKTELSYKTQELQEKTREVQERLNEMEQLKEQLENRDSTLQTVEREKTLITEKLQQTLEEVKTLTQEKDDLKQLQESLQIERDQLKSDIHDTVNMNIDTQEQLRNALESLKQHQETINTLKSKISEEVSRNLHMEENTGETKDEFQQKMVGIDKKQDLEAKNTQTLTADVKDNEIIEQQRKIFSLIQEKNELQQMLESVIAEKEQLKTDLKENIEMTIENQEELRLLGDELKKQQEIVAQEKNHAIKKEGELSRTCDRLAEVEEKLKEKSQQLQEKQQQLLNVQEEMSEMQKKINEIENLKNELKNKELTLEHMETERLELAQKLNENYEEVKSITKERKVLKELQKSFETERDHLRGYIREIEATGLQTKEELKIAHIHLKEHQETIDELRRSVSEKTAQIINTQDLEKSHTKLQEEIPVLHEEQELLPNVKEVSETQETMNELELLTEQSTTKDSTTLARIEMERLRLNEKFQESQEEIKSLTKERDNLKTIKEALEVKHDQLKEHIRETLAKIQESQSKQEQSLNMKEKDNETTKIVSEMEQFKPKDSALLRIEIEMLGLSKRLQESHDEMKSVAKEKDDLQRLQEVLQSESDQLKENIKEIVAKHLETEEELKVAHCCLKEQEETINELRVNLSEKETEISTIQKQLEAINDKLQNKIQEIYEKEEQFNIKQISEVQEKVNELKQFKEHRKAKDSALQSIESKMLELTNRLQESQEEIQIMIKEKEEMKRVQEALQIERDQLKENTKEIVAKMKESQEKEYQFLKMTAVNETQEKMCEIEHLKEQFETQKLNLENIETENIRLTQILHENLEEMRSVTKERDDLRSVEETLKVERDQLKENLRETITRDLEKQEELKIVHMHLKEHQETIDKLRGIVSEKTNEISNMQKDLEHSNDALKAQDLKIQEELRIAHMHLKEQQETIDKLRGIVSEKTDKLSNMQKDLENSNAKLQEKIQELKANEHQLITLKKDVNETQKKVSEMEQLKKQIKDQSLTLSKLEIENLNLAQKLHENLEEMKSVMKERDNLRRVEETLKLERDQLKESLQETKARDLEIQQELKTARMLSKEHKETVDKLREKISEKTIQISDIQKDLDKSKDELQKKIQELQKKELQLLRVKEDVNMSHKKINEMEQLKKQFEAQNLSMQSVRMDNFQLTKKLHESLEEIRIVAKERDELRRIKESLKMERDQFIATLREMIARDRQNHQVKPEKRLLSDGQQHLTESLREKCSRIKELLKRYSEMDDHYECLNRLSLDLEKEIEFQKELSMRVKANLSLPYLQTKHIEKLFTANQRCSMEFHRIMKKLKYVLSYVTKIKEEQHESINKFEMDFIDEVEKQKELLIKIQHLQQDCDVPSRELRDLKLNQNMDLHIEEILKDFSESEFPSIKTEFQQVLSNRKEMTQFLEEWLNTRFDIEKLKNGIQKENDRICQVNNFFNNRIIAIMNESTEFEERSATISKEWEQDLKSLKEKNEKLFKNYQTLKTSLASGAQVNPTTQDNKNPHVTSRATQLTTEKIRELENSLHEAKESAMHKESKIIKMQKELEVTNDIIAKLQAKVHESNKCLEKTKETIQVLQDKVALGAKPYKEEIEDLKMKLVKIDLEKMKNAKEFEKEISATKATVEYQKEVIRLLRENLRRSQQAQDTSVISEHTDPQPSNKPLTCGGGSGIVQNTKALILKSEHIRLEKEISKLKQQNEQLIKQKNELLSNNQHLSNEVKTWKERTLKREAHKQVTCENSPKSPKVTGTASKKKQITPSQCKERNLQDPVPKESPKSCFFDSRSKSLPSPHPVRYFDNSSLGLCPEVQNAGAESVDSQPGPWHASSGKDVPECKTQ

`CN(Cc1cc(C(F)(F)F)cc(C(F)(F)F)c1)C(=O)c1c(-c2ccc(F)cc2)c2cscc2c(=O)n1C` displayed a half-maximal inhibitory concentration (IC50) in data set [1] of 2100 nM.
On to `CN(Cc1ccc(Cl)c(Cl)c1)C(=O)c1c(-c2ccc(F)cc2)c2cscc2c(=O)n1C`, for which the IC50 in data set [2] and in data set [1] was 1500 nM throughout.
For `CN(Cc1ccc(Cl)c(Cl)c1)C(=O)c1c(-c2ccc(F)cc2)c2cscc2c(=O)n1CCO`, the IC50 in data set [2] is 1800 nM.
On the same count and under the same terms, as for `CN(C)CCn1c(C(=O)N(C)Cc2ccc(Cl)c(Cl)c2)c(-c2ccc(F)cc2)c2cscc2c1=O`, the figure is 72 nM; as for `CN(C)CCCn1c(C(=O)N(C)Cc2ccc(Cl)c(Cl)c2)c(-c2ccc(F)cc2)c2cscc2c1=O`, 300 nM; as for `CN(C)CCN(Cc1ccc(Cl)c(Cl)c1)C(=O)c1c(-c2ccc(F)cc2)c2cscc2c(=O)n1C`, 100 nM.
Same read-out and setting: the result for `CN(C)CCN(Cc1ccc(Cl)c(Cl)c1)C(=O)c1c(-c2ccc(F)cc2)c2ccccc2n1C` reads 8500 nM.
On the same count and under the same terms, the result for `Cc1c(C(=O)N(CCN(C)C)Cc2ccc(Cl)c(Cl)c2)n(-c2ccc(F)cc2)c2ccccc12` reads 2100 nM.
For the compound `CN(C)CCN(Cc1ccc(Cl)c(Cl)c1)C(=O)c1cc2sccc2n1-c1ccc(F)cc1`, the IC50 in data set [2] is 2000 nM.
With `Cc1csc2cc(C(=O)N(CCN(C)C)Cc3ccc(Cl)c(Cl)c3)n(-c3ccc(F)cc3)c12`, in data set [2], the IC50 was 370 nM.
In the case of `CN(C)CCN(Cc1ccc(Cl)c(Cl)c1)C(=O)c1cc2scc(Br)c2n1-c1ccc(F)cc1`, the IC50 in data set [2] was found to be 32 nM. Besides, the EC50 in the data set with HeLa was found to be 3000 nM. The Papp in data set [3] was 4.1 ×10⁻⁶ cm/s.
In the case of `CN(C)CCN(Cc1ccc(Cl)c(Cl)c1)C(=O)c1cc2scc(Cl)c2n1-c1ccc(F)cc1`, in data set [2], the IC50 amounted to 35 nM.
Still for that read-out and setting: the result for `CN(C)CCN(Cc1ccc(Cl)c(Cl)c1)C(=O)c1cc2scc(C(F)(F)F)c2n1-c1ccc(F)cc1` reads 140 nM; that for `CN(C)CCN(Cc1ccc(Cl)c(Cl)c1)C(=O)c1cc2scc(C#N)c2n1-c1ccc(F)cc1`, 540 nM.
For `CN(C)CCN(Cc1ccc(Cl)c(Cl)c1)C(=O)c1nc2cccc(Br)n2c1-c1ccc(F)cc1`, the half-inhibitory concentration (IC50) in data set [2] worked out at 50 nM. Also, the EC50 in the data set on HeLa amounted to 1540 nM. Further, the Papp in data set [3] turned out to be 35.3 ×10⁻⁶ cm/s.

By IC50 is commonly meant the midpoint of a concentration-inhibition curve. In general, EC50 refers to the concentration giving half of the maximal effect.
